Where a chain is given by its changes, count along the chain named.
Experiments:
Details in all cases: stereoisomer not certain
O5AP2 A105T = tested on: T1, O5AP2 A105T
T1 sequence (whole entry): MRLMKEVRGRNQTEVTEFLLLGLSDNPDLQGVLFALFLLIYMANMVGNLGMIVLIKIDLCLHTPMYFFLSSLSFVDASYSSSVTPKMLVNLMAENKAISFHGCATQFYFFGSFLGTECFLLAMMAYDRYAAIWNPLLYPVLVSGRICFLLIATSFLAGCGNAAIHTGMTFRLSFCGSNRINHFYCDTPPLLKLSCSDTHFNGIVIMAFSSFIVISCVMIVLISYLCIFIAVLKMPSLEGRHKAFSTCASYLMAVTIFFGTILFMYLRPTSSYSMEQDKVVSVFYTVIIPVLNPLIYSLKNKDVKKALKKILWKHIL
How it was run: (§1)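 Each receptor–molecule pair is labelled responsive or non-responsive (inactive) according to whether the original authors judged the measured signal statistically different from baseline. The data were taken from the main text and supplementary material of published papers and checked for typos and inconsistencies. Assay methods differed by source, with transient luciferase assays in mammalian cell lines being common.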

O5AU1 = tested on: T2, O5AU1
T2 sequence (whole entry): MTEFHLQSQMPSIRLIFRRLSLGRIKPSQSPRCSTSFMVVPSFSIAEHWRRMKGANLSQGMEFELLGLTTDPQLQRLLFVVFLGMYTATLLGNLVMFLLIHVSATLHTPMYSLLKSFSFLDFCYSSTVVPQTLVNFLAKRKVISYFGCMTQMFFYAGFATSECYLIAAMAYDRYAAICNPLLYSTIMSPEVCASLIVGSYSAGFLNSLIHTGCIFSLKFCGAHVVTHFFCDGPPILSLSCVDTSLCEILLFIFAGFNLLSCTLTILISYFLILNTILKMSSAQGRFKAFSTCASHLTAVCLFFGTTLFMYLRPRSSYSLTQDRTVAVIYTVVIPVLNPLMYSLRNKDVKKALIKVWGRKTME
How it was run: as §1

O5H14 = tested on: T3, O5H14
T3 sequence (whole entry): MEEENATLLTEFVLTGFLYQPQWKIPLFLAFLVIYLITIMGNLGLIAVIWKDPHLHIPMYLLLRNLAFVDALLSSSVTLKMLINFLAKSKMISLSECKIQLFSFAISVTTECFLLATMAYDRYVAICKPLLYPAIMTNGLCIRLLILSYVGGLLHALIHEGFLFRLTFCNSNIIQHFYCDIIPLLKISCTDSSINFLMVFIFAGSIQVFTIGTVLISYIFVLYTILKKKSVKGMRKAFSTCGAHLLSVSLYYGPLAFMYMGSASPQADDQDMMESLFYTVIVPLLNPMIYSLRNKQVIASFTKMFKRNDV
How it was run: as §1

O5H15 V108I S148T T167S = tested on: T4, O5H15 V108I S148T T167S
T4 sequence (whole entry): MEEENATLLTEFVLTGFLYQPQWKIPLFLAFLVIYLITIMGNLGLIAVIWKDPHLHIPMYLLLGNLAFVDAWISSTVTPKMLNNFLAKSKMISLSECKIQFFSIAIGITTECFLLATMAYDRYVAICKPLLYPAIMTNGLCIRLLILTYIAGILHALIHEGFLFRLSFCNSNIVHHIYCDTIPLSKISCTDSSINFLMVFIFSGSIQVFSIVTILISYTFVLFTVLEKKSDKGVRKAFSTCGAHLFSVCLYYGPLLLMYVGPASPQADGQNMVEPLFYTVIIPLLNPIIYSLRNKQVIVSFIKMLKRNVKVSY
How it was run: as §1

O6C65 T222A = tested on: T5, O6C65 T222A
T5 sequence (whole entry): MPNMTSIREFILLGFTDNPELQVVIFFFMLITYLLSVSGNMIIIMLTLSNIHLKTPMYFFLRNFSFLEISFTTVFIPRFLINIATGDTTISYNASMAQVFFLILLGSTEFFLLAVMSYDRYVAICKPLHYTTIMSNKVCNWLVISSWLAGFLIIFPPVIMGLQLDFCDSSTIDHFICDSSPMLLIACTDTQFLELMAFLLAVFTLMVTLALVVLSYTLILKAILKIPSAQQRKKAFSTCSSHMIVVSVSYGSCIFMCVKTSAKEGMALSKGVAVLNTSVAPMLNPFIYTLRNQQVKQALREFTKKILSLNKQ
How it was run: as §1

O6C70 L181P = tested on: T6, O6C70 L181P
T6 sequence (whole entry): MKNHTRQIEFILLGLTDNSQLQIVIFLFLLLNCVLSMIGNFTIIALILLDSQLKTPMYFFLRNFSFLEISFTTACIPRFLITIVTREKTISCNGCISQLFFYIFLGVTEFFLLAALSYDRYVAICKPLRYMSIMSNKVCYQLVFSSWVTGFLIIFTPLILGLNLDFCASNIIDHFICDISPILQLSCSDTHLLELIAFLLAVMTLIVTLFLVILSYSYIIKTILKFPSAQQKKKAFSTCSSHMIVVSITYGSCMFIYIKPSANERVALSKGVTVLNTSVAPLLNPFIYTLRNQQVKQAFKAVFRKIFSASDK
How it was run: as §1

O7E24 S193F P242S = tested on: T7, O7E24 S193F P242S
T7 sequence (whole entry): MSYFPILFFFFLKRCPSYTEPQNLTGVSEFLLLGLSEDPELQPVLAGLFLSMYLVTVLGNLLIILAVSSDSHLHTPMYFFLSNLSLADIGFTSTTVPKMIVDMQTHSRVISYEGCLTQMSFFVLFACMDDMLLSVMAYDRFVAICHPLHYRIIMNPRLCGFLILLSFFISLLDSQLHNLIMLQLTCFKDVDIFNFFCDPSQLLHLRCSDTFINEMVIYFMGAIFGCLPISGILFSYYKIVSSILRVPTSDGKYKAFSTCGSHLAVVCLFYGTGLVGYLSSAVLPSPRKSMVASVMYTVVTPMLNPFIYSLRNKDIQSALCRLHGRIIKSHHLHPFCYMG
How it was run: as §1

O7E24 = tested on: T8, O7E24
T8 sequence (whole entry): T7 sequence (whole entry) with F193S
How it was run: as §1

OR10A2 (Homo sapiens) = target: T9, OR10A2 (Homo sapiens) (UniProt Q9H208)
T9 sequence (whole entry): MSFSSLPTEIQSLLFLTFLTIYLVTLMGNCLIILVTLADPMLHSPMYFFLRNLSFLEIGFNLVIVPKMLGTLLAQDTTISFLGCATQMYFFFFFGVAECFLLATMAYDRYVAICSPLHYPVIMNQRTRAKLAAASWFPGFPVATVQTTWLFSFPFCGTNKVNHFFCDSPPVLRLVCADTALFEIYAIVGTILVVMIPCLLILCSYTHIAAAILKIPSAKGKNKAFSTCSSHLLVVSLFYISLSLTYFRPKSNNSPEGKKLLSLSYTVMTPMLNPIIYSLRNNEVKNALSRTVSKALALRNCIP
How it was run: as §1

OR10A3 (Homo sapiens) = target: T10, OR10A3 (Homo sapiens) (UniProt P58181)
T10 sequence (whole entry): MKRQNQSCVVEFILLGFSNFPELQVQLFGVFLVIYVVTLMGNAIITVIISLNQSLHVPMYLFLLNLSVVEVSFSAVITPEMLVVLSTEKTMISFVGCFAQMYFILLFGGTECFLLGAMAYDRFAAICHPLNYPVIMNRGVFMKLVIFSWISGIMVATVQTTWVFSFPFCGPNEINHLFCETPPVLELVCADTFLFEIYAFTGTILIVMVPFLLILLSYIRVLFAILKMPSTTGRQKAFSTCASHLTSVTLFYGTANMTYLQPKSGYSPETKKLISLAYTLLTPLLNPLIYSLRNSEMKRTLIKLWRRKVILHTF
How it was run: as §1

OR10A4 (Homo sapiens) = target: T11, OR10A4 (Homo sapiens) (UniProt Q9H209)
T11 sequence (whole entry): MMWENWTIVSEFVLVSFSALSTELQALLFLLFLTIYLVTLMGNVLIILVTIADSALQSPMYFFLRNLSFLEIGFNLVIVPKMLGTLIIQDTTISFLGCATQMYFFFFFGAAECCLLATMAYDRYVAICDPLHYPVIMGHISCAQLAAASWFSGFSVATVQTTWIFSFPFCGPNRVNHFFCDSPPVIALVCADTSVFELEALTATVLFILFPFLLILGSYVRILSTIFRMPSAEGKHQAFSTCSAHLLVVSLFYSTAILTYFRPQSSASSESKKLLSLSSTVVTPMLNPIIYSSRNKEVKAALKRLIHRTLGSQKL
How it was run: as §1

OR10A5 (Homo sapiens) = target: T12, OR10A5 (Homo sapiens) (UniProt Q9H207)
T12 sequence (whole entry): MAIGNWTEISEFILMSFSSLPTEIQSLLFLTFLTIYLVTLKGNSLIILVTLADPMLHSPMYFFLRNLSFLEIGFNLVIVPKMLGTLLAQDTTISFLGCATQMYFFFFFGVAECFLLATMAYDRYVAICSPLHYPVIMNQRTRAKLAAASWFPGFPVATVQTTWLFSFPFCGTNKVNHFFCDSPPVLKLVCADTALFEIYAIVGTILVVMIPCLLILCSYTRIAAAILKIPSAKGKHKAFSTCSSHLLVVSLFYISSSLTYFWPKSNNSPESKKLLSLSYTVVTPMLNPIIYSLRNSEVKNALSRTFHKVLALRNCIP
How it was run: as §1

OR10A6 (Homo sapiens) = target: T13, OR10A6 (Homo sapiens) (UniProt Q8NH74)
T13 sequence (whole entry): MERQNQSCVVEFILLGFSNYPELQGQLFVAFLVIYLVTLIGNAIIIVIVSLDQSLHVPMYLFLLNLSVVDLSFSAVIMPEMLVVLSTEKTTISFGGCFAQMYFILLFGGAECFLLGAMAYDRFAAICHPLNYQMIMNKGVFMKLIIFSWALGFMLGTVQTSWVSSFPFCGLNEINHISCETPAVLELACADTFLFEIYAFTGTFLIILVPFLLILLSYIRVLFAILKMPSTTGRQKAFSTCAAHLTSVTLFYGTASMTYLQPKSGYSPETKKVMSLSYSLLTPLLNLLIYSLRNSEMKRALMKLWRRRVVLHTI
How it was run: as §1

OR10A7 (Homo sapiens) = target: T14, OR10A7 (Homo sapiens) (UniProt Q8NGE5)
T14 sequence (whole entry): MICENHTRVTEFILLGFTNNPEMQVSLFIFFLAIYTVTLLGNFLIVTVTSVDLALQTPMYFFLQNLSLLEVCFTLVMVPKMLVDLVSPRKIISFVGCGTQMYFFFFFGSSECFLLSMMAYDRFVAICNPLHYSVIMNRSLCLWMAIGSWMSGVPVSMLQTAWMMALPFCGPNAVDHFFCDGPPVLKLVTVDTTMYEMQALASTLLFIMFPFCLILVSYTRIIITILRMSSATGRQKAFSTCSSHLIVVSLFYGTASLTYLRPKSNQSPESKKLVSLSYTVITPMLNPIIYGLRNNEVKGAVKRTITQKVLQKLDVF
How it was run: as §1

OR10AD1 (Homo sapiens) = target: T15, OR10AD1 (Homo sapiens) (UniProt Q8NGE0)
T15 sequence (whole entry): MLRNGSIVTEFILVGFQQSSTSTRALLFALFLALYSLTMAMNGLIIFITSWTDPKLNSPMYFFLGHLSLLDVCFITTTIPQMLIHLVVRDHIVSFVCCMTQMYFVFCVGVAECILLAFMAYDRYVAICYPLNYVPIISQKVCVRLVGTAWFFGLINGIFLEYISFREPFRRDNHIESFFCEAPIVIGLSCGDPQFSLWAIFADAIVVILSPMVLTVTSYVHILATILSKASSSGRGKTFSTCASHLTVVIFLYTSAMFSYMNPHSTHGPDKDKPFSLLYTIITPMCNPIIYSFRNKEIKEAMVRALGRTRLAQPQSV
How it was run: as §1

OR10AG1 (Homo sapiens) = target: T16, OR10AG1 (Homo sapiens) (UniProt Q8NH19)
T16 sequence (whole entry): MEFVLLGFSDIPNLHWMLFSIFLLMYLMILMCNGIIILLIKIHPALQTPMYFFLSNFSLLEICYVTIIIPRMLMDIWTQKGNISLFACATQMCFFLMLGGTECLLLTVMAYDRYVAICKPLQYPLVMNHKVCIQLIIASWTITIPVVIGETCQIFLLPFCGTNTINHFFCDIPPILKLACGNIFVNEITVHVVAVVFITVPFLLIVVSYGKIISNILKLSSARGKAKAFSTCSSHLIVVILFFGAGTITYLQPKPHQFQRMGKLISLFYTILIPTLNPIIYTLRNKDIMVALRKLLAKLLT
How it was run: as §1

OR10C1 (Homo sapiens) = target: T17, OR10C1 (Homo sapiens) (UniProt Q96KK4)
T17 sequence (whole entry): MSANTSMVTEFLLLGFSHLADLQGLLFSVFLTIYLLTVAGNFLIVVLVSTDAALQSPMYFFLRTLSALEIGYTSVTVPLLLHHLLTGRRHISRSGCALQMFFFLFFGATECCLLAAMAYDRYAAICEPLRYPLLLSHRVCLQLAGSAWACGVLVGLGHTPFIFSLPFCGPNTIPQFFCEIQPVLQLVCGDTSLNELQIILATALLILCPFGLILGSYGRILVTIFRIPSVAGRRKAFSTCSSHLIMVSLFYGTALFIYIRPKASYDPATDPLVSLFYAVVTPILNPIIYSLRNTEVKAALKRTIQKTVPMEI
How it was run: as §1

OR10D3 (Homo sapiens) = target: T18, OR10D3 (Homo sapiens) (UniProt Q8NH80)
T18 sequence (whole entry): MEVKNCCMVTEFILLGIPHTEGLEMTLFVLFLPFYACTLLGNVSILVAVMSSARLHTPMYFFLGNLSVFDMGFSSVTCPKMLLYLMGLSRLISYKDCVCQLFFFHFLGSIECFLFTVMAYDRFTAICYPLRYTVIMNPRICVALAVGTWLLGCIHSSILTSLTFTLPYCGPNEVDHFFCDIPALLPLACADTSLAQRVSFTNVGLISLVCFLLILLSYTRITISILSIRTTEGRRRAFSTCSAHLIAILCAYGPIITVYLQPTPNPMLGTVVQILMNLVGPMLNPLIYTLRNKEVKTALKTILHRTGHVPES
How it was run: as §1

Measured: odorant receptor agonist call;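 note: active if original authors judged signal statistically different from baseline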

CCC1OC(=O)C(O)=C1C (stereo not drawn)
inactive: all assays above

— the M2OR odorant receptor database
